In the library only some 4.7% were active in any assay of this set; here they are far more common.
MC4R antag cAMP: antagonists of human melanocortin 4 receptor (MC4R). P32245. MC4R-expressing cells, MTII-stimulated cAMP, LANCE TR-FRET. inhibition, % at 6.5 µM. 360,000 tested, 0.48% active. AID 540295;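 active means inhibition above its plate's cutoff, the mean of tested wells on that plate plus 3 SD, cut at about 29% in these data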;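 further: 0% = Melanotan II alone and 100% = Melanotan II plus saturating MCL0020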
Target sequence (P32245 whole entry, looked up): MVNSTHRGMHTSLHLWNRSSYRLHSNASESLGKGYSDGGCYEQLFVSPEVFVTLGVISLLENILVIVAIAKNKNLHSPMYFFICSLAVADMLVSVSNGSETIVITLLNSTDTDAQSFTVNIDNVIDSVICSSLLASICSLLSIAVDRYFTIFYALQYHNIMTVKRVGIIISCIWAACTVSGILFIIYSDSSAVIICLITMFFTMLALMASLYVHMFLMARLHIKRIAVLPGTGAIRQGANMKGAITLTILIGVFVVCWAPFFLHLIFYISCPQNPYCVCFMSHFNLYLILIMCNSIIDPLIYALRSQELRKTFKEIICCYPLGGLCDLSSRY
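Material – human MC4R-expressing U2OS cells · Repeats – no replicates · Detection – TR-FRET with Eu-cAMP and labeled anti-cAMP, 671 nm · Times – compound 30 min, challenge 1 h, detection 1 h · Compound – single nominal compound dose of 6.5 µM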
GAA850 FXN act: activators of GAA850 frataxin (FXN) promoter. activation, % at 6 µM. 360,000 tested, 0.56% active. HEK293 lucGAA850 FXN promoter luciferase reporter, 24 h; percent of 10 µM SAHA response. AID 540364;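 active means activation above the average of all compounds screened plus 3 SD, cutoff fixed separately per campaign, cut at about 7.5% in these data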;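 further: 0% = DMSO wells and 100% = 10 µM SAHA wells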
AHR act: activates the human aryl hydrocarbon receptor; AID 2796; P35869; activation, % at 5 µM; 320,000 tested, 2.5% active; AHR-responsive luciferase reporter cells, luminescence; in the data active means activation above about 47%;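 further: 0% = vehicle wells and 100% = reference agonist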
HTR2A ag: agonists of mouse serotonin 5-HT2A receptor (HTR2A) | 360,000 tested, 0.66% active | CHO-K1 mHTR2A beta-arrestin complementation, luminescence; percent of 30 µM serotonin response | activation, % at 7.6 µM | AID 624169;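 active means activation above a run cutoff, the mean activation of all tested compounds plus 3 SD, cut at about 14% in these data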;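 further: 0% = plate median of compound wells and 100% = 30 µM serotonin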
MC4R barr agon: agonists of human melanocortin 4 receptor (MC4R) beta-arrestin; U2OS MC4R beta-arrestin complementation, luminescence; percent of melanotan II response, DMSO zero; activation, % at 8.9 µM; 360,000 tested, 0.98% active;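 active means activation above a per-plate cutoff, the mean activation of sample wells on that plate plus 3 SD, cut at about 8% in these data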
cAMP nonselect: U2OS forskolin cAMP inhibition counter-screen | parental U2OS, LANCE TR-FRET | 1,600 tested, 26% active | shares compounds with MC4R antag cAMP | inhibition, % at 6.5 µM;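 active means mean inhibition over triplicates above the low-control well mean plus 3 SD, set per campaign, cut at about 13% in these data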;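 further: signal is single emission at 671 nm which falls as cellular cAMP rises; 0% = forskolin-stimulated wells and 100% = buffer without forskolin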
MC4R cAMP antag: human MC4R cAMP antagonism confirmation | shares compounds with MC4R antag cAMP | MC4R-expressing cells, MTII-stimulated cAMP, TR-FRET | inhibition, % at 6.5 µM | 1,600 tested, 27% active; in the data active means inhibition above about 29%;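 further: 0% = agonist stimulated wells alone and 100% = agonist stimulated wells plus saturating reference antagonist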
MC4R barr ag: human MC4R beta-arrestin agonism confirmation; shares compounds with MC4R barr agon; U2OS MC4R beta-arrestin recruitment, luminescence; scaled DMSO 0%, Melanotan II 100%; activation, % at 8.9 µM; 2,400 tested, 31% active; AID 602192;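 active means mean activation across replicates above the hit cutoff set in the earlier primary screen, cut at about 8% in these data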
MOR-DOR barr ag: OPRM1-OPRD1 heterodimer agonism counter-screen. shares compounds with MC4R barr agon. U2OS PathHunter beta-arrestin, beta-gal luminescence; percent of deltorphin B response, DMSO zero. activation, % at 9.2 µM. 2,400 tested, 5.8% active. AID 602194;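 active means mean activation across replicates exceeds the hit threshold derived in the earlier primary screen, cut at about 18% in these data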;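 further: 100% = deltorphin B at 0.9 µM final and 0% = DMSO alone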
GAA30 FXN cntr: counter-screen for GAA850 frataxin promoter activators: GAA30 promoter activation; 1,900 tested, 66% active; HEK293 lucGAA30 FXN promoter luciferase, 24 h; DMSO = 0%, 5 µM ipriflavone = 100%; AID 588350; activation, % at 6 µM; shares compounds with GAA850 FXN act;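 active means mean activation above the mean of solvent-only control wells plus 3 SD, cut at about 22% in these data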;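 further: counterscreen of GAA850 promoter hits where activity marks nonselective or luminescence artifacts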
FXN GAA850 conf: confirmation of GAA850 frataxin (FXN) promoter activators | shares compounds with GAA850 FXN act | 1,900 tested, 86% active | HEK293 lucGAA850 FXN promoter luciferase reporter, 24 h; 100% = activation by SAHA | activation, % at 6 µM;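 active means mean activation above a set limit taken from the primary screen, cut at about 8% in these data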;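 further: 0% = DMSO wells and 100% = 10 µM SAHA wells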
OPRM1 ag: OPRM1 agonism in mouse HTR2A counterscreen; U2OS OPRM1 beta-arrestin PathHunter, luminescence; DMSO 0%, DAMGO 9.3 µM 100%; shares compounds with HTR2A ag; 2,300 tested, 5.3% active; AID 624380; activation, % at 9.3 µM;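 active means mean activation above the mean of DMSO-only wells plus 3 SD, cut at about 0.5% in these data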
Target sequence (P35372 whole entry, looked up): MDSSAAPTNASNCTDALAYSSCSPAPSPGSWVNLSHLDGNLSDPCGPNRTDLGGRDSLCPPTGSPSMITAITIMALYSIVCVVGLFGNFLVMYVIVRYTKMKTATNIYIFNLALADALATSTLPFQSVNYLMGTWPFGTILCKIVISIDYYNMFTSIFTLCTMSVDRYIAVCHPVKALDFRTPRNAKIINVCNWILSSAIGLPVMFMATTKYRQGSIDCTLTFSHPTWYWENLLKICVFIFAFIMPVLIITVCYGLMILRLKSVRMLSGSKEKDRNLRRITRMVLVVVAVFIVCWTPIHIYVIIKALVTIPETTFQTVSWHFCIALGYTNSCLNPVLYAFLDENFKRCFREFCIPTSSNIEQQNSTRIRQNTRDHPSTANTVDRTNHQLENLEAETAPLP
HTR2A ag conf: confirmation of mouse HTR2A serotonin receptor agonists; AID 624381; 2,300 tested, 19% active; CHO-K1 PathHunter beta-arrestin recruitment, luminescence; DMSO 0%, 30 µM serotonin 100%; shares compounds with HTR2A ag; activation, % at 7.6 µM;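 active means mean activation across triplicates above the hit threshold derived in the original primary screen, cut at about 15% in these data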
* = called active by the depositor; . = no result given.

SMILES	MC4R antag cAMP	GAA850 FXN act	AHR act	HTR2A ag	MC4R barr agon	others
CC(C)(O)C(=O)Nc1ccc([N+](=O)[O-])c(C(F)(F)F)c1	4	12*	1	4	1	GAA30 FXN cntr=16;FXN GAA850 conf=7
COC1/C=C/C=C(\C)Cc2cc(O)c(Cl)c(c2)N(C)C(=O)CC(OC(=O)C(C)C)C2(C)OC2C(C)C2CC1(O)NC(=O)O2 (stereo not given)	-14	19*	.	-2	-3	GAA30 FXN cntr=-17;FXN GAA850 conf=21*
COC(=O)C12CCc3c(ccc4cc(OC)ccc34)C1=CC(=O)C2 (stereo not given)	-15	3	.	1	-1
CC(C)OC(=O)c1c(N)n(Cc2ccco2)c2nc3ccccc3nc12	-1	2	41	0	-1
COc1ccccc1OP(=O)(Nc1ccc(Br)cc1)Oc1ccccc1OC	5	-1	17	-2	18*	MC4R barr ag=-1;MOR-DOR barr ag=8
CC1(C)CC(N(CCc2ccccc2)Cc2ccccc2)CCO1 (stereo not given)	4	1	-3	-1	0
COc1cc2c(cc1OC)CN(c1ccc([N+](=O)[O-])c(C(F)(F)F)c1)CC2	10	3	25	3	-3
Cn1cccc1/C=C1\C(=O)NC(=O)N(Cc2ccco2)C1=O	-9	4	.	-1	0
CC1CCC(C(C)C)C(OC(=O)Cn2c(COc3ccccc3)[n+](C)c3ccccc32)C1 (stereo not given)	-11	4	0	-8	29*	MC4R barr ag=10*;MOR-DOR barr ag=8
Cc1ccc(C(O)(C(=O)OC(C)C)C(O)c2ccc(F)cc2)cc1 (stereo not given)	.	.	.	1	.
Cc1ccc(N2C(=O)NC(=O)/C(=C\C=C\c3ccco3)C2=O)cc1C	8	8.4*	1	2	-4	GAA30 FXN cntr=-52;FXN GAA850 conf=-4
CCN(CC)c1ccc(N=Cc2c(O)n(Cc3ccco3)c(=O)[nH]c2=O)cc1	13	0	27	0	11*	MC4R barr ag=-1;MOR-DOR barr ag=5
Cc1cc(/C=C2\C(=O)NC(=O)N(Cc3ccco3)C2=O)c(C)n1-c1ccc(O)cc1	30*	0	-1	1	1	cAMP nonselect=2;MC4R cAMP antag=8
CN1C(=O)/C(=C/c2ccc(N3CCCCCC3)o2)C(=O)NC1=S	-8	9.9*	12	-5	-1	GAA30 FXN cntr=100*;FXN GAA850 conf=47*
CCOC(=O)c1c(C)n(Cc2ccco2)c2ccc(OC)cc12	1	3	8	-2	-2
CCCCCN1C(=O)c2cc(OC)ccc2[C@@]2(C(=O)OCC)Cc3cc(OC)ccc3[C@@H]12	.	.	.	-5	.
Nc1ccc(C2(c3ccc(N)cc3)c3ccccc3-c3ccccc32)cc1	-4	3	4	-1	70*	MC4R barr ag=45*;MOR-DOR barr ag=15
CC(C)CCNC(=O)c1c(N)n(Cc2ccc3c(c2)OCO3)c2nc3ccccc3nc12	-4	-2	1	2	13*	MC4R barr ag=8.4*;MOR-DOR barr ag=4
C=CCC1(CCCCC)C(=O)NC(=S)NC1=O	6	0	.	-1	-3
CC1(C)CCCN1CCC(C(N)=O)(c1ccccc1)c1ccccc1	6	-3	.	-2	-1
CC(C)(C)c1cc(OC(=O)Cc2ccccc2)ccc1O	3	1	12	15*	10*	MC4R barr ag=6;MOR-DOR barr ag=14;OPRM1 ag=0;HTR2A ag conf=-1
CCNC(=O)[C@H]1O[C@@H](n2cnc3c(N)ncnc32)[C@H](O)[C@@H]1O	-5	8.6*	-3	-4	0	GAA30 FXN cntr=35*;FXN GAA850 conf=18*
NC(=Nc1ccccc1)NN=Cc1c[nH]c2ccccc12	-17	-3	.	-4	-1
C=CC(C)C(C(=O)c1ccccc1)N(C)C (stereo not given)	9	1	2	3	-1
O=[N+]([O-])c1ccc(O)c([N+](=O)[O-])c1	9	0	0	2	-2
SMILES	MC4R antag cAMP	GAA850 FXN act	AHR act	HTR2A ag	MC4R barr agon	others
C=C1C(C)C2C(Cc3ccccc3)NC(=O)C23C(OC(C)=O)C=CC(C)(O)CC(C)CC=CC3C1O (stereo not given)	-11	7.6*	.	11	-1	GAA30 FXN cntr=17;FXN GAA850 conf=23*
c1cncc(C2Nc3cccc4cccc(c34)N2)c1	-6	12*	13	6	-1	GAA30 FXN cntr=26*;FXN GAA850 conf=5
O=C(NCC1=C(c2cccc3ccccc23)C[C@@H]2CC[C@H]1N2Cc1ccco1)c1ccc([N+](=O)[O-])cc1	2	-11	.	-5	3
COc1ccccc1N1CCN(Cc2cccc(Br)c2)CC1	14	0	3	7	3
O=P(Nc1ccccc1)(Oc1ccccc1)Oc1ccccc1	5	-2	0	-2	2
CN1CCCC(C(=O)c2ccc(Cl)cc2)C1 (stereo not given)	24	0	4	-1	2
CC(C)CNC(=O)c1c(N)n(Cc2ccc3c(c2)OCO3)c2nc3ccccc3nc12	-3	0	21	-6	11*	MC4R barr ag=9.2*;MOR-DOR barr ag=4
Cc1ncoc1C(=O)NCC1=C(c2ccc(S(C)(=O)=O)cc2)C[C@@H]2CC[C@H]1N2CCOc1ccccc1	11	2	.	-1	0
O=P(NC(c1ccccc1)c1ccccc1)(Oc1ccccc1)Oc1ccccc1	1	2	-2	3	11*	MC4R barr ag=0;MOR-DOR barr ag=8

Screening results from PubChem BioAssay.
